Measurements from ChEMBL document CHEMBL4513216, “Probing the Open Global Health Chemical Diversity Library for Multistage-Active Starting Points for Next-Generation Antimalarials” (ACS Infect Dis, 2020).

Assay: Toxicity liver stage against HepG2, at 10uM
Assay type: cell-based
Set-up: test concentration 10 uM, cell line HepG2-A16-CD81EGFP
Settings: human, HepG2-A16-CD81EGFP cells; read-out: INHIBITION
Outline: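 Uninfected HepG2-A16-CD81EGFP cells, 3 × 10^3 per well, 1536-well, plated on prespotted compound at 10 μM final, parasite-free screening media added to match infected plates; puromycin 10 μM positive, DMSO 0.5% negative; run in parallel with 48 h PbLuc assay at 37 °C, 5% CO2; viability by CellTiter-Glo luminescence, normalized to controls.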

| SMILES | cytotoxicity at 10 µM [%] |
| --- | --- |
| O=C(NCc1nncn1C1CCCCC1)C1CNCCO1 (stereo unspecified) | -2.08 |
| c1ccc2c(c1)CC(N1CCCN(Cc3cccc4nonc34)CC1)C2 | -2.37 |
| O=C(c1cccc(CNCC2CNc3ccnn3C2)c1)N1CCCC1 (stereo unspecified) | 6.26 |
| CCC(CC)C(=O)NCc1cnn(CC)c1 | 7.19 |
| CC(C)N(C)C(=O)c1ccc(Cl)c(NC(=O)CCN2C(=O)CCC2=O)c1 | -2.63 |
| CNc1ncc(C(=O)N2CCOC(C(=O)NC3CCCC3)C2)cn1 (stereo unspecified) | 12.2 |
| CCS(=O)(=O)N1CCCC(Cc2cnccn2)C1 (stereo unspecified) | -10.3 |
| CC(C)c1ccc(CN[C@@H]2COC[C@H]2c2ccc(F)cc2)cc1 | -7.52 |
| Cc1n[nH]c(C2CN(Cc3csc(C4CCCC4)n3)CCO2)n1 (stereo unspecified) | 12.9 |
| Cc1ccc(C(=O)NCCC(C)C)cc1NS(C)(=O)=O | 10.9 |
| O=C(C1CCCOC1)N1CCCCc2ccccc21 (stereo unspecified) | -5.51 |
| COc1cccc(CCC2CCCN(C(=O)c3ccc(=O)n(C)n3)C2)c1 (stereo unspecified) | 4.34 |
| Cn1cccc1C(=O)N1CC[C@H]2C[C@@H](c3ccncn3)O[C@@H]2C1 | 0.77 |
| Cc1cnn(CC2CN(CCS(C)(=O)=O)CCO2)c1 (stereo unspecified) | -2.25 |
| CNC(=O)CN1CCC(OCC2CCCO2)CC1 (stereo unspecified) | 1.99 |
| O=C1CCCCN1CCc1nc(C2(c3ccc(F)cc3)CCOC2)no1 (stereo unspecified) | 3.82 |
| O=C(Nc1ccc2c(c1)OCO2)N1CCCC1c1ccco1 (stereo unspecified) | -2.11 |
| Cc1cccc(CS(=O)(=O)c2nnc([C@@H](N)Cc3ccccc3)o2)c1 | 7.09 |
| Cc1nc(CN2CCCC(NCC(=O)Nc3cccnc3)C2)no1 (stereo unspecified) | 0.0757 |
| CC(C(=O)NCc1ccnc(N2CCOCC2)c1)n1cccn1 (stereo unspecified) | -6.28 |
| Cc1cc(CN2CCC3(CC2)COC(COc2ccccn2)C3)no1 (stereo unspecified) | 5.8 |
| CC(C)c1nc(C2CCCN2CC(=O)Nc2ccc(Cl)cn2)no1 (stereo unspecified) | -3.13 |
| COc1ccc(OC)c(C(C(=O)O)N2CCSCC2)c1 (stereo unspecified) | -1.02 |

| SMILES | cytotoxicity at 10 µM [%] |
| --- | --- |
| O=S(=O)(c1cccnc1)N1CCCCC1CCN1CCOCC1 (stereo unspecified) | -3.03 |
| Cc1nnc(-c2cccc(C#N)c2)n1C1CCN(C(C)C)C1=O (stereo unspecified) | -2.4 |
| O=C(c1ccco1)N1C2CCC(O)(CC2)C1CO (stereo unspecified) | 6.88 |
| CN(C)Cc1nn(C)c2c1CN(C(=O)Nc1cccc(F)c1)C2 | 4.23 |
| CCC1c2ccsc2CCN1C(=O)NCc1cccnc1OC (stereo unspecified) | -2.28 |
| CC(C)(N)C(=O)N1CCCC1c1cncc(Oc2ccccc2)n1 (stereo unspecified) | -6.02 |
| COc1cccc(Nc2nc(C3CCNCC3)c3sc(C)c(C)n23)c1 | 4.24 |
| CC[C@H](C)[C@H](N)C(=O)Nc1nc(-c2cnc(N(C)CCO)nc2)cs1 | -9.27 |
| CCOC(=O)NCCC(=O)NCc1ccnc(Oc2ccc(F)cc2)c1 | 6.74 |
| CC(C)CN1C(=O)C2(CCN(Cc3ccc(F)cc3)C2)c2ccccc21 (stereo unspecified) | 13 |
| CCC[C@@H]1CN(Cc2cc(OC)c3c(c2)OCO3)C[C@H]1C(=O)O | -0.778 |
| Cc1nc(C)n(CC2CCCN2Cc2nc3ccccc3s2)n1 (stereo unspecified) | -6.25 |
| COc1ccc2c(C)nc(N3C[C@@H](C)O[C@@H](C)C3)nc2c1 | 6.77 |
| CCCc1cc(=O)[nH]c2nnc(SCC(N)=O)n12 | 13.8 |
| O=C(CCNS(=O)(=O)c1cccnc1)N1CCOC(c2ccccc2)C1 (stereo unspecified) | 5.11 |
| Cc1cc(CN2CC[C@H]3C(=O)N(c4cccnc4)CCO[C@H]3C2)no1 | -66.8 |
| CC(C)c1nc(CNc2ccc(CNS(C)(=O)=O)cc2)cs1 | 3.82 |
| Cc1ccc(C(=O)NCc2cccnc2N(C)C)s1 | -2.12 |
| O=C(C1CCCC1)N1C[C@@H]2CCN(c3cnccn3)C[C@@H]2C1 | 3.44 |
| CCOCCCC(=O)NCc1ccc(N2CCCCC2)cc1 | -4.06 |
| O=C(Cn1cc(C2CC2)nn1)N(Cc1ccco1)CC1CCCO1 (stereo unspecified) | 0.0636 |
| CN1Cc2cnn(CC3CCCC3)c2C(COCC2CC2)C1 (stereo unspecified) | -1.6 |
| O=C(Cc1ccc2c(c1)OCC2)Nc1nn[nH]n1 | 0.548 |

| SMILES | cytotoxicity at 10 µM [%] |
| --- | --- |
| CC(NC(=O)c1ccoc1)c1ccc2c(c1)CCC(=O)N2 (stereo unspecified) | -1.36 |
| CCOc1ccccc1CNC(=O)N1CCC(n2cncn2)CC1 | -0.819 |
| Cc1ccc(CN2C[C@@H]3C[C@H](C(=O)NCc4cccnc4)[C@H](C2)O3)o1 | 3.82 |
| Cc1cc(C)n(CC2CCCCN2CC(=O)Nc2nncs2)n1 (stereo unspecified) | -4.25 |
| O=C(C1CC1)N1CCC(c2nc(O)c3c(n2)CN(C2CCCC2)CC3)C1 (stereo unspecified) | -24.1 |
| Cn1ccc(CN2CCC(c3ccccc3)CC2)cc1=O | -6.46 |
| Cc1csc(N2CCN(C(=O)c3c(C)oc(C)c3C)CC2)n1 | -14 |
| COc1ccc(F)cc1C(=O)N1C[C@H]2CC(OC)C[C@H]2C1 (stereo partly specified) | -2.19 |
| O=C(NC1=NCCS1)C1CSCN1C(=O)C1CCCC1 (stereo unspecified) | 6.8 |
| COc1cccn(CC(=O)N2CCCC3(CCCCC3)C2)c1=O | -1.29 |
| CC(C)C1CN(c2ncccc2Cl)CCC(=O)N1Cc1ccc(F)cc1 (stereo unspecified) | 2.41 |
| CCOCC(O)CN1CCN(C(=O)c2cc(Cl)ccc2F)CC1 (stereo unspecified) | -6.54 |
| CC(c1nc(-c2ccccc2)no1)N1CCc2c(ncn2C2CC2)C1 (stereo unspecified) | 7.12 |
| Cc1ccc(N2CCCN(C(=O)CCc3ccsc3)CC2)nn1 | -2.22 |
| O=c1[nH]c2nc(N3CCOCC3)ncc2c(=O)n1-c1cccc(F)c1 | 9.32 |
| COc1cc(C)cc(C(C(=O)O)N(C)CCN2CCCC2)c1OC (stereo unspecified) | 0.712 |
| CNC(=O)CN1CCOCC2(CCCN(Cc3ccoc3)C2)C1 (stereo unspecified) | 6.65 |
| NC(=O)CN1CCCN(C(=O)Cc2ccc3c(c2)OCCO3)CC1 | 0.169 |
| CC(C)(C)OC(=O)N1CCN(S(=O)(=O)CCCC#N)C2(CCCCC2)C1 | -6.1 |
| O=C(NCCc1cccs1)[C@]12COC[C@H]1CN(Cc1ccccn1)C2 | -105 |
| Fc1ccc2[nH]c([C@H]3CCN(C4CCOCC4)C3)nc2c1 | 1.9 |
| FC(F)(F)Oc1ccc(CN2CCCC(n3cncn3)C2)cc1 (stereo unspecified) | -14.4 |
| Cc1nccc(N2CC[C@@H]3[C@@H](CCC(=O)N3CCc3ccccc3)C2)n1 | 2.19 |

| SMILES | cytotoxicity at 10 µM [%] |
| --- | --- |
| Cc1noc(C)c1CN1CCO[C@H]2CN(CC3CC3)C[C@H]21 | -4.25 |
| c1cncc(-c2noc(CN3CCCC(Cn4cncn4)C3)n2)c1 (stereo unspecified) | -2.18 |
| CC(NC(=O)N1CCN(c2ccc(Cl)cc2)CC1)C(=O)N1CCSCC1 (stereo unspecified) | 25.4 |
| C=C(C)COc1cccc(CN(C)C(C)c2ccncn2)c1 (stereo unspecified) | -47.6 |
| CNC(=O)[C@H]1C[C@H]2CN(C(=O)Nc3ccc(F)cc3)C[C@@H]1O2 | 3.28 |
| O=C(NCC1(C(=O)O)CCC1)c1nnn(-c2ccc(F)cc2)c1C1CC1 | -14.8 |
| Cc1nc(CN2CCCC(N(C)CCc3cccs3)C2)no1 (stereo unspecified) | -21.8 |
| CC(C)(C)c1nnc(NCc2ccc(F)cc2)o1 | 6.88 |
| c1cc(C2CCCN2CC2CC2)n[nH]1 (stereo unspecified) | -1.75 |
| O=C(NCC(O)Cc1ccccc1)c1ccc2[nH]c(=O)[nH]c2c1 (stereo unspecified) | 4.14 |
| Cc1nc(C)n(CC2CCCCN2CC(=O)Nc2ccncc2)n1 (stereo unspecified) | -0.344 |
| COCCCC1CCN([C@@H]2c3ccccc3C3(CCNCC3)[C@H]2O)CC1 | -4.67 |
| Cc1cc(C)c(CNc2nc3ccccc3cc2CO)c(=O)[nH]1 | 6.37 |
| CSCC(C)(O)CNC(=O)c1ccc(Br)cc1C (stereo unspecified) | 1.57 |
| O=C(NCCCO)Nc1ccccc1 | 1.52 |
| CCNC(=O)[C@@H]1C[C@H](N)CN1C(=O)Cc1cc(C)ccc1C | 2.43 |
| c1cc(CNCc2ccc(Cn3cncn3)cc2)c2c(c1)OCCO2 | 0.585 |
| CCNC(=O)N1CC[C@H]2CC(=O)N(C3CCCCC3)CC[C@H]2C1 | -1.08 |
| CCOC(C)c1noc(CN2CCN(Cc3ccno3)CC2)n1 (stereo unspecified) | 7.24 |
| Cc1csc(C(C)(C)NCCNS(C)(=O)=O)n1 | 4.61 |
| CCN1CC(CN(C)Cc2nc(-c3cccc(C)c3)oc2C)CC1=O (stereo unspecified) | -9.8 |
| CCc1noc(C(C)N(C)CC(=O)Nc2cccc(C)c2C)n1 (stereo unspecified) | 6.35 |
| NC(=O)c1csc(N2CCCC(c3nc4ccccc4[nH]3)C2)n1 (stereo unspecified) | 8.5 |

| SMILES | cytotoxicity at 10 µM [%] |
| --- | --- |
| COc1ccc2c(c1)CCCC2CC(=O)NCC(=O)O (stereo unspecified) | -4.31 |
| Cc1nc(CN2C(=O)CC[C@@H]3[C@H]2CCN3C(=O)c2ccno2)cs1 | -82.7 |
| CC(C)(C)c1nc(CN2CCOC(Cn3cncn3)C2)cs1 (stereo unspecified) | -7.2 |
| CC(C)N1CCC2(CCNCC2)C1=O | -2.98 |
| O=C(CC(F)(F)F)N1C[C@H]2CC[C@@H](C1)N(Cc1ccccc1)C2=O | 7.71 |
| c1cnc(-c2nc(CNCCn3cccn3)cs2)nc1 | -10.3 |
| COc1cccc(N2CCN(CCC(=O)NC3CCCCC3)CC2)c1 | -5.64 |
| Cn1cc(C(=O)NCc2cn3c(n2)CN(CC2CCOC2)CC3)cn1 (stereo unspecified) | 5.22 |
| O=C(N[C@H]1CN(c2nc(CO)cs2)C[C@@H]1C1CC1)C1CCCCC1 | -0.464 |
| Cc1cnn(CCC(=O)N2CCCN(c3nc(C)cs3)CC2)c1 | -4.05 |
| Cn1cnc2c1C(COCc1cccnc1)N(Cc1ccccc1)CC2 (stereo unspecified) | 13.5 |
| O=C(NCc1ccccc1Cn1cncn1)C1CCCC1 | -2.34 |
| NC(=O)CCSCc1ccc(Br)c(F)c1 | -4.81 |
| Cn1cc(NC(=O)N2CCN(Cc3cscn3)CC2)ccc1=O | 3.67 |
| OCC1(O)CCCN(Cc2noc(-c3ccccc3)n2)C1 (stereo unspecified) | -4.76 |
| Cc1nn(C)c2cnn(CCCNS(=O)(=O)Cc3ccccc3)c12 | 0.999 |
| Cn1cnc2c1CCN(Cc1noc(-c3ccccc3)n1)C2 | -1.96 |
| Cc1nc(-c2ccco2)ccc1C(=O)NCCC(=O)N1CCCCC1 | -1.33 |
| Cc1ccc(CC(=O)N2CCCC(c3ccn[nH]3)C2)cn1 (stereo unspecified) | 0.691 |
